Data published in ChEMBL document CHEMBL1158958, “Studies on inhibitors of skin tumor promotion, IX. Neolignans from Magnolia officinalis” (J Nat Prod, 1991).

Legend:
[1] = tested on: Raji; assay: Inhibition of 12-O-tetradecanoylphorbol-13-acetate-induced EBV-early antigen activation in human Raji cells at 1000 molar ratio after 48 hrs relative to TPA; assay type: cell-based; parameters: scale not given: the % may be the effect or the level left; conditions: human gammaherpesvirus 4
How it was run: (§1)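 Raji indicator cells kept 48 h at 37° in 1 ml medium with n-butyric acid (4 mM, co-inducer), TPA (20 ng/ml, […]) and test compound in DMSO, dosed as mol ratio to TPA. EA-positive cells were found by indirect immunofluorescence on smears with high-titer EBV-positive NPC patient sera. At least 500 cells counted per assay, repeated twice. Induction is expressed relative to the butyric acid+TPA positive control (100%).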

[2] = tested on: Raji; assay: Inhibition of 12-O-tetradecanoylphorbol-13-acetate-induced EBV-early antigen activation in human Raji cells at 500 molar ratio after 48 hrs relative to TPA; assay type: cell-based; parameters: scale not given: the % may be the effect or the level left; conditions: human gammaherpesvirus 4; how it was run: as §1
[3] = tested on: Raji; assay: Inhibition of 12-O-tetradecanoylphorbol-13-acetate-induced EBV-early antigen activation in human Raji cells at 100 molar ratio after 48 hrs relative to TPA; assay type: cell-based; parameters: scale not given: the % may be the effect or the level left; conditions: human gammaherpesvirus 4; how it was run: as §1
[4] = tested on: Raji; assay: Inhibition of 12-O-tetradecanoylphorbol-13-acetate-induced EBV-early antigen activation in human Raji cells at 10 molar ratio after 48 hrs relative to TPA; assay type: cell-based; parameters: scale not given: the % may be the effect or the level left; conditions: human gammaherpesvirus 4; how it was run: as §1
[5] = tested on: Raji; assay: Inhibition of 12-O-tetradecanoylphorbol-13-acetate-induced EBV-early antigen activation in human Raji cells at 1 molar ratio after 48 hrs relative to TPA; assay type: cell-based; parameters: scale not given: the % may be the effect or the level left; conditions: human gammaherpesvirus 4; how it was run: as §1
[6] = Cytotoxicity against human Raji cells assessed as cell viability at 1000 molar ratio; assay type: cell-based; conditions: read-out: Activity
How it was run: (§2)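 Raji cell viability read in the same EBV-EA run: 48 h at 37° with n-butyric acid (4 mM) and TPA ([…]) plus test compound in DMSO, dosed as mol ratio to TPA. Viability is given alongside the relative EA activation values.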

[7] = Cytotoxicity against human Raji cells assessed as cell viability at 500 molar ratio; assay type: cell-based; conditions: read-out: Activity; how it was run: as §2
[8] = Cytotoxicity against human Raji cells assessed as cell viability at 100 molar ratio; assay type: cell-based; conditions: read-out: Activity; how it was run: as §2
[9] = Cytotoxicity against human Raji cells assessed as cell viability at 10 molar ratio; assay type: cell-based; conditions: read-out: Activity; how it was run: as §2
[10] = Cytotoxicity against human Raji cells assessed as cell viability at 1 molar ratio; assay type: cell-based; conditions: read-out: Activity; how it was run: as §2
[11] = tested on: Mus musculus; assay: Inhibition of DMBA-induced/TPA-promoted carcinogenesis in ICR mouse assessed as reduction of skin papillomas per mouse at 85 nmol administered twice weekly after 1 week of initiation measured after 20 weeks; assay type: functional; parameters: scale not given: the % may be the effect or the level left
How it was run: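 Female ICR mice, 7 weeks old, 15 per group, had shaved backs. They were initiated with DMBA (100 µg, […]) in Me2CO, then promoted from 1 week later with TPA (1 µg, […]) in Me2CO twice weekly, with test agent given with TPA. Papilloma incidence and average papillomas per mouse were scored against the TPA-alone control.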

| SMILES | Activity [1] [%] | Activity [2] [%] | Activity [3] [%] | Activity [4] [%] | Activity [5] [%] | viability at 1000 molar ratio [6] [%] | viability at 500 molar ratio [7] [%] | viability at 100 molar ratio [8] [%] | viability at 10 molar ratio [9] [%] | viability at 1 molar ratio [10] [%] | Activity [11] [%] |
| --- | --- | --- | --- | --- | --- | --- | --- | --- | --- | --- | --- |
| CC1=CC[C@H](C(C)C)C=C1 [ALPHA-PHELLANDRENE] | 78.5 | 93.7 | 100 | 100 | 100 | > 80 | > 80 | > 80 | > 80 | > 80 |  |
| C=C1CCC[C@]2(C)CC[C@@H](C(C)(C)O)C[C@@H]12 [BETA-EUDESMOL] | 40.1 | 68.9 | 83.8 | 100 | 100 | > 80 | > 80 | > 80 | > 80 | > 80 |  |
| C=CCc1ccc(O)c(-c2ccc(O)c(CC=C)c2)c1 [HONOKIOL] | 0 | 18.5 | 69.4 | 90.1 | 100 | 60 | > 80 | > 80 | > 80 | > 80 |  |
| C=CCc1ccc(O)c(-c2cc(CC=C)ccc2O)c1 [MAGNOLOL] | 0 | 0 | 31.2 | 56.9 | 94.4 | 70 | > 80 | > 80 | > 80 | > 80 | 40 |
| C=CCc1ccc(O)c(-c2cc(CC=C)cc(C3C=C(C)CC[C@@H]3C(C)C)c2O)c1 (stereo partly specified) [MONOTERPENYL MAGNOLOL] | 11.6 | 20.9 | 82.6 | 100 | 100 | 60 | > 80 | > 80 | > 80 | > 80 |  |
